Assay outcomes deposited in PubChem BioAssay by Broad Institute.
PGC1a acetyl inh = inhibitors of PGC1a acetylation signal, primary screen, cell-based, U2OS, AlphaScreen, inhibitor mode | inhibition, % at 15.6 µM | 350,000 compounds, 0.17% hits | AID 651687, 2012 | AlphaScreen anti-acetyl-lysine; with virally co-expressed GCN5 acetyltransferase;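 active = every replicate shows inhibition of at least 40%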;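 note: 0% = neutral control wells and 100% = positive control wells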
CAL PDZ FP-1 = CAL PDZ peptide-binding inhibitors, primary screen, biochemical, fluorescence polarization, Cer-tagged CAL PDZ, HTS. AID 504414, 2011. purified CAL PDZ, TMR-peptide fluorescence polarization, 1 h. inhibition, % at 20 µM. 330,000 compounds, 0.02% hits. Golgi-associated PDZ and coiled-coil motif-containing protein (Homo sapiens), Q9HD26;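 active = highest replicate inhibition of at least 40%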;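 note: plate controls were DMSO neutral control wells for no effect and unlabeled competitor peptide control wells for full effect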
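Material: tagged CAL PDZ protein CerCALP, purified; buffer or medium: sodium phosphate/NaCl buffer pH 7.4 with TCEP, IgG, Thesit; also added: fluorescent TMR peptide probe; schedule: 1 h incubation at room temperature before polarization reading; technique: fluorescence polarization from S- and P-plane intensities, G-factor corrected; control set: unlabelled peptide and DMSO controls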
miR-122 sensor = miR-122 Renilla sensor signal increase in Huh7, primary screen, miR-122 inhibitor project, cell-based, single point, plate reader. Huh7 miR-122 Renilla luciferase sensor, 48 h; neutral wells = 0, positive control = 100. activation (reporter increase), % at 12.5 µM. 340,000 compounds, 0.3% hits;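 active = mean replicate activation score at least 90 and every replicate individually at or above 90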;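 note: higher luciferase means less miR-122 activity so hits act as miR-122 inhibitors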
ARNT TACC3 PPI = disruptors of ARNT/TACC3 protein interaction, primary screen, biochemical, AlphaScreen, single concentration; inhibition, % at 9.99 µM; Transforming acidic coiled-coil-containing protein 3 (Homo sapiens), Q9Y6A5; 390,000 compounds, 0.66% hits; AlphaScreen His-ARNT PAS-B/GST-TACC3 binding, luminescence; TACC3 fragment carries E629A point mutation; AID 623870, 2012;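 active = mean inhibition of replicates at least 50% and at least half of replicates each reaching 50%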;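 note: 0% = complete ARNT plus TACC3 wells and 100% = ARNT alone without TACC3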
CAL PDZ FP-2 = untagged CAL PDZ binding inhibitors, primary screen, biochemical, fluorescence polarization, HTS | Golgi-associated PDZ and coiled-coil motif-containing protein (Homo sapiens), Q9HD26 | purified CAL PDZ, TMR-peptide fluorescence polarization, 1 h | inhibition, % at 24.9 µM | 300,000 compounds, 0.92% hits | AID 602252, 2012;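 active = mean inhibition of at least 30% with at least half of replicates also reaching 30%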;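 note: 0% = DMSO neutral control and 100% = excess unlabeled competitor peptide PRC23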
CFTR F508del cor = F508del CFTR correction, initial screen, CFBE line, single point. CFBE cells, YFP halide quenching; stimulated with forskolin plus potentiator P3; % fluorescence drop versus neutral controls. activity (quench increase), % at 7.58 µM. 350,000 compounds, 0.36% hits. AID 720511, 2013;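 active = mean added fluorescence quench of at least 8% versus neutral control, with both replicates also reaching 8%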;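 note: cells transiently co-express mutant CFTR-F508del with the halide-sensitive YFP; corrector assay measuring rescue of mutant channel to the surface after 24 h compound exposure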
The depositor's hits bear a star; · = no result given; [ ] = dose if it differs, or a comment. This is a sample that favours compounds with a hit; in the whole collection about 1.7% have one here.

SMILES	PGC1a acetyl inh	CAL PDZ FP-1	miR-122 sensor	ARNT TACC3 PPI	CAL PDZ FP-2	CFTR F508del cor
Cc1cc(C)c(S(=O)(=O)NCCn2ccc3ccccc32)c(C)c1	-19	-1	126*	0	1	-3
CC(C)CCNC(=O)c1cccc(Cl)c1	-1	-1	4	·	-2	·
CN1CCN(C(=O)c2ccc(CN(c3ccccc3)S(=O)(=O)c3ccccc3)cc2)CC1	-3	-2	-4	-6	·	12*
CCCC(=O)Nc1ccc2c(c1)OC[C@H](C)N(CCc1ccccc1)C[C@H](C)[C@H](OC)CN(C)C2=O	-2	·	9[16.7 µM]	·	·	-2
c1ccc(-c2nc3c(ccc4ccccc43)[nH]2)nc1	-24	-3	13	57*	-2	·
COc1ccc2c3c([nH]c2c1)[C@H](CO)N(C(=O)c1ccc(F)cc1)CC31CCN(C(=O)Nc2cccc(F)c2)CC1	·	·	·	·	·	-2
COc1ccc2c(c1)CCc1c(C(=O)NC3CCCCC3)noc1-2	-1	-1	-4	46*	·	·
COc1ccc(C(=O)N/C(=C/c2cccs2)C(=O)NC(C)(C)C)cc1OC	67*	0	5	-3	·	2
CS(=O)(=O)c1ccccc1-c1nnc(NC(=O)Cc2ccccc2)o1	-14	1	-1	62*	-1	-5
Cc1cccc(/C=C(\C(=O)O)c2ccc(S(=O)(=O)N3CCCC3)s2)c1	4	-1	1	45*	-3	1
O=C(C[C@H]1CC[C@H](NC(=O)c2ccccn2)[C@@H](CO)O1)NCc1cc(F)cc(F)c1	0	·	·	6	·	2
c1ccc2c(c1)N1CCCN=C1N2CCN1CCCCC1	·	-2	·	·	1	8.9*
COc1ccc(NS(=O)(=O)c2cc(NC(=O)c3cnccn3)ccc2N2CCCC2)cc1	-17	-1	104*	0	-3	·
Cc1nnc2sc(SCC(=O)N3CCC(C)CC3)nn2c1=O	4	-2	-3	63*	-3	1
COc1ccc(NC(=O)Oc2cc(C)ccc2C(C)C)cc1	-3	-1	15	-6	89*	-1
Cc1noc(C)c1S(=O)(=O)Nc1ccc2c(c1)C(=O)N([C@H](C)CO)C[C@H](C)[C@@H](CN(C)C(=O)Nc1ccccc1)OCCCC[C@@H](C)O2	-3	·	5[16.7 µM]	-8	·	-1
CC(C)c1ccc(S(=O)(=O)/N=C2\C=C(NS(=O)(=O)c3ccccc3)C(=O)c3ccccc32)cc1	·	0	57	47*	1	-1
COc1cc(/C=N/Nc2nc(C)cc(C)n2)ccc1O	-5	·	1	·	·	1
C[C@@H]1CN([C@@H](C)CO)S(=O)(=O)c2ccc(-c3ccncc3)cc2O[C@H]1CN(C)C(=O)CC1CC1	4	·	-7[16.7 µM]	-3	·	1
C[C@@H]1CN([C@H](C)CO)C(=O)c2cccc(NS(=O)(=O)c3cccs3)c2O[C@@H]1CN(C)C(=O)Nc1ccc(C(F)(F)F)cc1	9	·	3[16.7 µM]	-2	·	-1
COc1ccc(S(=O)(=O)N(C)C[C@@H]2Oc3ncc(C#CCN(C)C)cc3C(=O)N([C@H](C)CO)C[C@@H]2C)cc1	-4	·	-1[16.7 µM]	-4	·	2
CC(=O)NC1C(OCc2ccccc2)OC(CO)C(OC(C)=O)C1OC(C)=O (stereo unspecified)	-32	1	2	-5	46*	·
NS(=O)(=O)c1cccc(NC(=O)CSc2nnc(C3CC3)n2C2CC2)c1	·	-5	·	-6	-5	-2
CC(=O)N(C)C[C@@H]1Oc2ncc(-c3ccc(C(=O)N(C)C)cc3)cc2C(=O)N([C@H](C)CO)C[C@H]1C	0	·	-4[16.7 µM]	-7	·	-1
CC(C)c1ccc(NC2CCCN(C(=O)c3ccnn3C)C2)cc1 (stereo unspecified)	1	-1	3	0	55*	-2
